{
  "source": "ChEMBL document CHEMBL1148799",
  "about": "“Solid-phase synthesis and insights into structure-activity relationships of safinamide analogues as potent and selective inhibitors of type B monoamine oxidase” (J Med Chem, 2007)",
  "key": {"[1]": {"target": "T1, Amine oxidase [flavin-containing] A (Rattus norvegicus, UniProt P21396)", "T1 sequence (P21396 whole entry)": "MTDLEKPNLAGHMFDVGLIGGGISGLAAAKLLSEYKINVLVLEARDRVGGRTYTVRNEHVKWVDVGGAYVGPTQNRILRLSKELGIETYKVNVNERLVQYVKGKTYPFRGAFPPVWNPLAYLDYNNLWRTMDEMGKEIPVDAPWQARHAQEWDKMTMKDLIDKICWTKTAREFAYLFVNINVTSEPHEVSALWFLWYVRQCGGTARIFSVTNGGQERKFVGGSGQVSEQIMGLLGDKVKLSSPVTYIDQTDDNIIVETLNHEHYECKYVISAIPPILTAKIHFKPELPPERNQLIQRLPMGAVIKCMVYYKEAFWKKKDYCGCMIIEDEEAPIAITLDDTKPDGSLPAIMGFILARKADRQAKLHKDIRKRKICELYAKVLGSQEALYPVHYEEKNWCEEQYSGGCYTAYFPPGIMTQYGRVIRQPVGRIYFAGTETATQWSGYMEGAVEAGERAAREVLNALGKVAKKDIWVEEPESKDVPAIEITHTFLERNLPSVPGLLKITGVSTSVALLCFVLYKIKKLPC", "test": "Inhibition of rat brain mitochondria MAOA by radioenzymatic assay", "how_it_was_run": "(§1)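 Rat brain mitochondrial pellet (500 µg protein) in 0.1 M phosphate buffer, pH 7.40, preincubated 30 min at 37 °C with inhibitor (as methanesulfonate salt) or buffer. Then 5 µM ¹⁴C-5-HT for 30 min at 37 °C, stopped with HCl. Ether-extracted acidic metabolites counted by liquid scintillation. IC50 by nonlinear regression from 5–8 concentrations (10^-10–10^-5 M) in duplicate, or % inhibition at one concentration.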"}, "[2]": {"target": "T2, Amine oxidase [flavin-containing] B (Rattus norvegicus, UniProt P19643)", "T2 sequence (P19643 whole entry)": "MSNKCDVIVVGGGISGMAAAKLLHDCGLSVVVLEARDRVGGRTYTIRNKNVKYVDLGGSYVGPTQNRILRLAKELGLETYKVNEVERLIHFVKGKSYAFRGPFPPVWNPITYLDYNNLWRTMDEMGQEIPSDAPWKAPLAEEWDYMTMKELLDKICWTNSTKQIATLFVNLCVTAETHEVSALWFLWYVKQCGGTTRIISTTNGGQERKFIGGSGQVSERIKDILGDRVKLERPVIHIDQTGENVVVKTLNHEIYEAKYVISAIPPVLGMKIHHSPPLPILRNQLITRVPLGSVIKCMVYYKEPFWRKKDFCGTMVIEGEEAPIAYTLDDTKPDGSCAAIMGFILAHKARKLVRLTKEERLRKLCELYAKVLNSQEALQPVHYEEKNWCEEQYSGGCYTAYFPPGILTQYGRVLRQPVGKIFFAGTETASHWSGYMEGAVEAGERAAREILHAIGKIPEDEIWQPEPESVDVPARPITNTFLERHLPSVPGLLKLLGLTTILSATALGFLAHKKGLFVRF", "test": "Inhibition of rat brain mitochondria MAOB by radioenzymatic assay", "how_it_was_run": "as §1, with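 “Then 0.5” for “Then 5”, “µM ¹⁴C-PEA” for “µM ¹⁴C-5-HT”, “for 10” for “for 30”, “with perchloric acid. Toluene-extracted” for “with HCl. Ether-extracted acidic”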"}, "Rattus norvegicus": {"species_on_record": "Rattus norvegicus", "test": "Selectivity index, ratio of IC50 for rat brain mitochondria MAOA to IC50 for rat brain mitochondria MAOB", "how_it_was_run": "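IC50(MAO-A)/IC50(MAO-B). Both come from radioenzymatic assays on rat brain mitochondria after 30 min inhibitor preincubation at 37 °C, pH 7.40. MAO-A used 5 µM ¹⁴C-5-HT for 30 min; MAO-B used 0.5 µM ¹⁴C-PEA for 10 min. IC50s from nonlinear regression of duplicate 5–8-point curves.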"}, "[3]": {"target": "T1, Amine oxidase [flavin-containing] A", "test": "Inhibition of rat brain mitochondria MAOA at 100 uM by radioenzymatic assay", "how_it_was_run": "as §1"}, "[4]": {"target": "T2, Amine oxidase [flavin-containing] B", "test": "Inhibition of rat brain mitochondria MAOB at 10 uM by radioenzymatic assay", "how_it_was_run": "as §1, with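 “Then 0.5” for “Then 5”, “µM ¹⁴C-PEA” for “µM ¹⁴C-5-HT”, “for 10” for “for 30”, “with perchloric acid. Toluene-extracted” for “with HCl. Ether-extracted acidic”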"}},
  "data": [
    {"smiles": "C[C@@H](NCc1ccc(OCc2cccc(Cl)c2)cc1)C(N)=O", "values": [
      {"measurement": "IC50", "setting": "[1]", "value": 72, "unit": "µM"},
      {"measurement": "IC50", "setting": "[2]", "value": 0.8, "unit": "µM"},
      {"measurement": "Selectivity index", "setting": "Rattus norvegicus", "value": 90}
    ]},
    {"smiles": "NC(=O)[C@H](CO)NCc1ccc(OCc2ccc([N+](=O)[O-])cc2)cc1", "values": [
      {"measurement": "IC50", "setting": "[2]", "value": 7.01, "unit": "µM"},
      {"measurement": "inhibition at 100 µM", "setting": "[3]", "value": 38, "unit": "%"}
    ]},
    {"smiles": "NC(=O)CNCc1ccc(OCc2ccc(Cl)cc2)cc1", "values": [
      {"measurement": "IC50", "setting": "[1]", "value": 12.4, "unit": "µM"},
      {"measurement": "IC50", "setting": "[2]", "value": 7.1, "unit": "µM"},
      {"measurement": "Selectivity index", "setting": "Rattus norvegicus", "value": 1.7}
    ]},
    {"smiles": "NC(=O)[C@@H](NCc1ccc(OCc2cccc(Cl)c2)cc1)c1ccccc1", "values": [
      {"measurement": "IC50", "setting": "[2]", "value": 10.1, "unit": "µM"},
      {"measurement": "inhibition at 100 µM", "setting": "[3]", "value": 33, "unit": "%"}
    ]},
    {"smiles": "C[C@@H](C(N)=O)N1CCc2cc(OCc3cccc(F)c3)ccc2C1", "values": [
      {"measurement": "IC50", "setting": "[1]", "value": 45, "unit": "µM"},
      {"measurement": "IC50", "setting": "[2]", "value": 0.24, "unit": "µM"},
      {"measurement": "Selectivity index", "setting": "Rattus norvegicus", "value": 188}
    ]},
    {"smiles": "C[C@H](NCc1ccc(OCc2cccc(Cl)c2)cc1)C(N)=O", "values": [
      {"measurement": "IC50", "setting": "[2]", "value": 0.033, "unit": "µM"},
      {"measurement": "Selectivity index", "setting": "Rattus norvegicus", "value": 3460}
    ]},
    {"smiles": "C[C@H](NCc1ccc(OCc2ccc(Cl)cc2)cc1)C(N)=O", "values": [
      {"measurement": "IC50", "setting": "[2]", "value": 2.2, "unit": "µM"},
      {"measurement": "inhibition at 100 µM", "setting": "[3]", "value": 37, "unit": "%"}
    ]},
    {"smiles": "C[C@H](C(N)=O)N1CCc2cc(OCc3cccc(F)c3)ccc2C1", "values": [
      {"measurement": "IC50", "setting": "[1]", "value": 50, "unit": "µM"},
      {"measurement": "IC50", "setting": "[2]", "value": 0.017, "unit": "µM"},
      {"measurement": "Selectivity index", "setting": "Rattus norvegicus", "value": 2940}
    ]},
    {"smiles": "C[C@@H](NCc1ccc(OCc2cccc(F)c2)cc1)C(N)=O", "values": [
      {"measurement": "IC50", "setting": "[1]", "value": 42, "unit": "µM"}
    ]},
    {"smiles": "NC(=O)[C@H](CO)NCc1ccc(OCc2cccc(F)c2)cc1", "values": [
      {"measurement": "IC50", "setting": "[1]", "value": 100, "unit": "µM"},
      {"measurement": "Selectivity index", "setting": "Rattus norvegicus", "value": 714}
    ]},
    {"smiles": "NC(=O)[C@@H](CO)NCc1ccc(OCc2cccc(Cl)c2)cc1", "values": [
      {"measurement": "IC50", "setting": "[1]", "value": 100, "unit": "µM"},
      {"measurement": "Selectivity index", "setting": "Rattus norvegicus", "value": 909}
    ]},
    {"smiles": "NC(=O)[C@@H](NCc1ccc(OCc2ccc([N+](=O)[O-])cc2)cc1)c1ccccc1", "values": [
      {"measurement": "inhibition at 100 µM", "setting": "[3]", "value": 16, "unit": "%"},
      {"measurement": "inhibition at 10 µM", "setting": "[4]", "value": 4, "unit": "%"}
    ]},
    {"smiles": "NC(=O)[C@H](CO)NCc1ccc(OCc2ccc(Cl)cc2)cc1", "values": [
      {"measurement": "IC50", "setting": "[2]", "value": 1.1, "unit": "µM"},
      {"measurement": "inhibition at 100 µM", "setting": "[3]", "value": 47, "unit": "%"}
    ]},
    {"smiles": "NC(=O)[C@@H](NCc1ccc(OCc2ccccc2)cc1)c1ccccc1", "values": [
      {"measurement": "IC50", "setting": "[2]", "value": 73.8, "unit": "µM"},
      {"measurement": "inhibition at 100 µM", "setting": "[3]", "value": 35, "unit": "%"}
    ]},
    {"smiles": "NC(=O)CNCc1ccc(OCc2cccc(F)c2)cc1", "values": [
      {"measurement": "IC50", "setting": "[1]", "value": 13.6, "unit": "µM"},
      {"measurement": "IC50", "setting": "[2]", "value": 2.24, "unit": "µM"},
      {"measurement": "Selectivity index", "setting": "Rattus norvegicus", "value": 6.1}
    ]},
    {"smiles": "C[C@H](NCc1ccc(OCc2ccccc2)cc1)C(N)=O", "values": [
      {"measurement": "IC50", "setting": "[1]", "value": 101, "unit": "µM"},
      {"measurement": "IC50", "setting": "[2]", "value": 0.26, "unit": "µM"},
      {"measurement": "Selectivity index", "setting": "Rattus norvegicus", "value": 388}
    ]},
    {"smiles": "NC(=O)[C@H](CO)NCc1ccc(OCc2cccc(Cl)c2)cc1", "values": [
      {"measurement": "IC50", "setting": "[2]", "value": 0.043, "unit": "µM"},
      {"measurement": "Selectivity index", "setting": "Rattus norvegicus", "value": 1970}
    ]},
    {"smiles": "NC(=O)[C@H](CO)NCc1ccc(OCc2ccccc2)cc1", "values": [
      {"measurement": "IC50", "setting": "[1]", "value": 90, "unit": "µM"},
      {"measurement": "IC50", "setting": "[2]", "value": 0.41, "unit": "µM"},
      {"measurement": "Selectivity index", "setting": "Rattus norvegicus", "value": 220}
    ]},
    {"smiles": "NC(=O)[C@@H](NCc1ccc(OCc2cccc(F)c2)cc1)c1ccccc1", "values": [
      {"measurement": "IC50", "setting": "[1]", "value": 34, "unit": "µM"},
      {"measurement": "IC50", "setting": "[2]", "value": 10, "unit": "µM"},
      {"measurement": "Selectivity index", "setting": "Rattus norvegicus", "value": 3.4}
    ]},
    {"smiles": "NC(=O)CNCc1ccc(OCc2ccccc2)cc1", "values": [
      {"measurement": "IC50", "setting": "[1]", "value": 8.5, "unit": "µM"},
      {"measurement": "IC50", "setting": "[2]", "value": 3.15, "unit": "µM"},
      {"measurement": "Selectivity index", "setting": "Rattus norvegicus", "value": 2.7}
    ]},
    {"smiles": "C[C@H](NCc1ccc(OCc2ccc([N+](=O)[O-])cc2)cc1)C(N)=O", "values": [
      {"measurement": "inhibition at 100 µM", "setting": "[3]", "value": 22, "unit": "%"},
      {"measurement": "inhibition at 10 µM", "setting": "[4]", "value": 37, "unit": "%"}
    ]},
    {"smiles": "NC(=O)CNCc1ccc(OCc2cccc(Cl)c2)cc1", "values": [
      {"measurement": "IC50", "setting": "[1]", "value": 37, "unit": "µM"},
      {"measurement": "IC50", "setting": "[2]", "value": 0.34, "unit": "µM"},
      {"measurement": "Selectivity index", "setting": "Rattus norvegicus", "value": 109}
    ]},
    {"smiles": "NC(=O)CNCc1ccc(OCc2ccc([N+](=O)[O-])cc2)cc1", "values": [
      {"measurement": "IC50", "setting": "[1]", "value": 21.2, "unit": "µM"},
      {"measurement": "IC50", "setting": "[2]", "value": 9.1, "unit": "µM"},
      {"measurement": "Selectivity index", "setting": "Rattus norvegicus", "value": 2.3}
    ]},
    {"smiles": "NC(=O)[C@@H](NCc1ccc(OCc2ccc(Cl)cc2)cc1)c1ccccc1", "values": [
      {"measurement": "inhibition at 100 µM", "setting": "[3]", "value": 27, "unit": "%"},
      {"measurement": "inhibition at 10 µM", "setting": "[4]", "value": 34, "unit": "%"}
    ]}
  ]
}
